# Assay results of several laboratories.
# Each line is one published result; the experiments were not run side by side.
# Effect on: cell growth or viability
Structure (SMILES),cell line,test,conditions,quantity,value
CC[C@@]1(O)C(=O)OCc2c1cc1n(c2=O)Cc2cc3ccccc3nc2-1,MP41,ATP luminescence,72 h,IC50,117 nM
COc1c(C)c2c(c(O)c1C/C=C(\C)CCC(=O)O)C(=O)OC2,MDA-MB-436,,,IC50,1120 nM
O=C(Nc1ccc(Cl)cc1)Nc1cccc(-c2cn(Cc3ccc(Br)cc3)nn2)c1,NCI-H1299,CCK-8,"50 µM, 72 h",viability,76.7%
COc1cc(C(=O)c2nc(-c3cccc4[nH]ccc34)c(Br)[nH]2)cc(OC)c1OC,M14,MTS,72 h,IC50,> 1000 nM
Cn1cc2cc(C(F)(F)c3nnc4ccc(-c5cnn(C6CC6)c5)nn34)c(F)cc2n1,MKN-45,CCK-8,72 h,IC50,12 nM
Cc1sc2c(c1C)C(c1ccc(Cl)cc1)=N[C@@H](CC(N)=O)c1nnc(C)n1-2,MP41,ATP luminescence,72 h,IC50,153 nM
CC(=O)N[C@H]1[C@@H](O[C@@H]2O[C@H](C[C@@H](O)[C@H]3O[C@@H](n4ccc(=O)[nH]c4=O)[C@H](O)[C@@H]3O)[C@H](O)[C@H](O)[C@H]2NC(=O)/C=C/CCCCCCCCCC(C)C)O[C@H](CO)[C@@H](O)[C@@H]1O,SK-BR-3,WST-1,,IC50,110 nM
N.N.O=C([O-])C1(C(=O)[O-])CCC1.[Pt+2],Vero,MTT,48 h,IC50,506000 nM
COc1cc(C(=O)c2nc(-c3c[nH]c4cccc(C)c34)c[nH]2)cc(OC)c1OC,M14,MTS,72 h,IC50,167 nM
N.N.[Cl][Pt][Cl],Vero,MTT,48 h,IC50,63100 nM
O=C(NCc1ccccc1)c1cn(Cc2ccc(C(F)(F)F)cc2)c2ccc(Oc3ccccc3)cc2c1=O,HCC70,,72 h,CC50,20500 nM
